Compound activity from PubChem.
14-3-3 Bad PPI: disrupts binding of bovine 14-3-3 zeta to phospho-Bad peptide | inhibition, % at 21.7 µM | hit rate 0.71% among 220,000 | P63103 | AID 781 | TR-FRET 14-3-3zeta/Dy647-pBad peptide displacement, 1 h;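 active = inhibition above about 70%, limit read from the data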
p97 inhibitor: human p97 ATPase inhibition. recombinant p97 ATPase, Kinase-Glo ATP luminescence, 3 h. hit rate 0.42% among 220,000. P55072. inhibition, % at 8 µM. AID 1481; in the data active = inhibition above about 15%
Hck Nef HTS: blocks Nef-activated human Hck kinase. P08631. Recombinant Hck-YEEI plus Nef, Z-Lyte FRET kinase assay. inhibition, % at 20 µM. hit rate 0.68% among 220,000;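 active = Hck-Nef kinase inhibition above about 50%, limit read from the data; inactive = inhibition below that limit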
eIF4E 4G PPI: blocks eIF4E binding to eIF4G; AID 782; inhibition, % at 21.7 µM; hit rate 0.37% among 220,000; P63073+Q04637; TR-FRET eIF4E-eIF4GI(517-606) binding, 2 h;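 active = inhibition above about 30%, limit read from the data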
Biofilm kill mix: mixture kills Candida albicans biofilm cells | C. albicans biofilm persisters + clotrimazole, fluorescence viability; primary screen in compound mixtures of four per well | hit rate 0.02% among 120,000 | inhibition, % at 7.6 µM;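 active = inhibition above 30.3% in the primary screen of four-compound pools, then above 30% when the compound was retested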;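 also: compounds exposed to preformed 24 h biofilms for 48 h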
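System: C. albicans CAF4-2 wild-type biofilms; Medium: RPMI/MOPS medium, pH 7.0; Reagent: Clotrimazole, 50 µg/mL; Times: biofilm formation 24 h, compound exposure 48 h, 37 °C; Detection: 2-h Alamar Blue fluorescence, 535/590 nm excitation/emission; Evaluation: percent inhibition of biofilm viability.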
PERK inh: blocks human PERK kinase | hit rate 0.17% among 220,000 | CHO PERK-DD fusion, SEAP luminescence translation reporter | inhibition, % at 5.6 µM | Q9NZJ5;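 active = inhibition above the mean inhibition of all tested compounds plus 3 SD, set separately per screening campaign, cut at about 2.9% in these data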;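 also: PERK kinase domain activated by AP20187 dimerizer at 100 nM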
Target sequence (Q9NZJ5 whole entry, looked up, the tested form may be a part): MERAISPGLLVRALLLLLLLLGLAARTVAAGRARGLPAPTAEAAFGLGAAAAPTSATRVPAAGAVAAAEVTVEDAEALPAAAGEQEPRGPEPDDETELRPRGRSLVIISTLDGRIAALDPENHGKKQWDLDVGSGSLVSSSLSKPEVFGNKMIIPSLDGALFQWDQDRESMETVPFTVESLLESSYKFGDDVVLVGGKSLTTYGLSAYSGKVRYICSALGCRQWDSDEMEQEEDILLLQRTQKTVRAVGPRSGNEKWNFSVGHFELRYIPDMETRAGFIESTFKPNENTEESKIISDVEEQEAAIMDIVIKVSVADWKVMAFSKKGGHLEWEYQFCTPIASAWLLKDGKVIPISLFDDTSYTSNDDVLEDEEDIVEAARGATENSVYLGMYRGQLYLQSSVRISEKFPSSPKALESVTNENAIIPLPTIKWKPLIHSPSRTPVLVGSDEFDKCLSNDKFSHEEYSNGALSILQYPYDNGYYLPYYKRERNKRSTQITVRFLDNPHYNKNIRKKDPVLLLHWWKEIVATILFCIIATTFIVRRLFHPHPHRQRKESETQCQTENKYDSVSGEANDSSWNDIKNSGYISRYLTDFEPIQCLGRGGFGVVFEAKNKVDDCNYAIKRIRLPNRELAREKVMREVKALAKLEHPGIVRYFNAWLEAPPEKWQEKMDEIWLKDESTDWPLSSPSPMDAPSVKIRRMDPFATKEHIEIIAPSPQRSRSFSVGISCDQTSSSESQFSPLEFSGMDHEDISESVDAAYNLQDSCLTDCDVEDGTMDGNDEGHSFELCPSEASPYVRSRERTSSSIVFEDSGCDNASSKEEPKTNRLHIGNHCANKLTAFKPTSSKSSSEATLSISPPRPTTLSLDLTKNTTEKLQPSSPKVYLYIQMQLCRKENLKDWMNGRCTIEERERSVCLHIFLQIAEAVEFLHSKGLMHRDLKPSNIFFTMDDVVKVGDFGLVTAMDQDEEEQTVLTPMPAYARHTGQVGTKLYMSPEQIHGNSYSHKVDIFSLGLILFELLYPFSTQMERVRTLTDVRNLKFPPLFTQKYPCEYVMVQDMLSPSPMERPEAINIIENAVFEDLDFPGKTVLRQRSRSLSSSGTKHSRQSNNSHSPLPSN
Each line names hits and unclear results; the compound was inactive in the other large screens; [ ] = another dose, or the depositor's remark. Compounds with a hit are over-represented: about 2.2% of the library has one in this group of screens.

COc1ccc(CC(=O)NCc2csc(-c3cccs3)n2)cc1OC	none
CCOC(=O)C1CSC(CC(=O)Nc2ccc(OC(F)(F)F)cc2)C(=O)N1 (stereo not drawn)	none
C=CCNC(=O)c1onc(CSc2ccc(F)c(F)c2)c1C(=O)O	PERK inh 3.1 (no result: Biofilm kill mix)
COC(C(=O)Nc1cccc([N+](=O)[O-])c1)c1ccccc1 (stereo not drawn)	none
Nc1nc(-c2ccco2)cs1	none (no result: Biofilm kill mix)
CCOC(=O)c1cc2c(=O)n3ccccc3nc2n(CCCOC)c1=NC(=O)c1cccnc1	none (no result: Biofilm kill mix)
COc1ccc(S(=O)(=O)N(c2onc(C)c2Cl)S(=O)(=O)c2ccc(OC)c(OC)c2)cc1OC	14-3-3 Bad PPI 78 (no result: Biofilm kill mix)
CCS(=O)(=O)c1ccc(O)c(NC(=O)Nc2ccc(C(C)(C)C)cc2)c1	none
CCC1=[N+](C)CCn2c(C)ccc21	14-3-3 Bad PPI 77[fluorescence artefact?] (no result: Biofilm kill mix)
Cc1cc(NCC2CCCO2)n2c(nc3ccccc32)c1C#N (stereo not drawn)	Hck Nef HTS 95 (not shown: Biofilm kill mix)
c1ccc2c(c1)oc1c(Nc3ccc4c(c3)OCO4)ncnc12	none (no result: Biofilm kill mix)
CCS(=O)(=O)Nc1ccc(-c2nc3cccnc3s2)cc1	Hck Nef HTS active
Cc1ccc(S(=O)(=O)NC(C(=O)Oc2cc3oc(=O)cc(C)c3cc2Cl)C(C)C)cc1 (stereo not drawn)	Hck Nef HTS 100
C=CCc1cc(OC)ccc1OCC(O)CN1CCN(c2ccc(OC)cc2)CC1 (stereo not drawn)	none
CC(C)c1ccc(NC2=NCC(=O)N2Cc2cccs2)cc1	none
O=C1CN=C(Nc2ccccc2)N1Cc1cccs1	14-3-3 Bad PPI 72 (no result: Biofilm kill mix)
O=C(Nc1cccc(/C=C/c2nc3ccccc3c(=O)[nH]2)c1)c1ccccc1Cl	none
Cn1cc([N+](=O)[O-])c(C(=O)Nc2cc(Oc3cccnc3)cc([N+](=O)[O-])c2)n1	14-3-3 Bad PPI 74.4 (no result: Biofilm kill mix)
CC1=CC(=C2N=C(c3ccccc3)OC2=O)C=C(C)O1	PERK inh 2.9 (no result: 14-3-3 Bad PPI, eIF4E 4G PPI, Biofilm kill mix)
Cc1cc(-c2nc3cccnc3s2)ccc1NS(=O)(=O)c1ccc2c(c1)OCCO2	Hck Nef HTS 70.5 (not shown: Biofilm kill mix)
Nc1nc(-c2ccco2)c(-c2ccco2)s1	p97 inhibitor 20 (no result: Biofilm kill mix)
COC(=O)c1cc(-c2c[nH]c3ccccc23)n[nH]1	none (no result: Biofilm kill mix)
Cc1ccc(-c2nnc(SCC(=O)n3c4c(c5ccccc53)CCCC4)o2)cc1	PERK inh 3.0 (no result: Biofilm kill mix)
Cc1cc(N2CCOCC2)n2nc(C)c(-c3ccccc3)c2n1	eIF4E 4G PPI 89 (no result: Biofilm kill mix)
COc1ccc(C(=S)N2CCN(c3ccccc3C)CC2)cc1	none
CCC[C@@H](NS(=O)(=O)c1ccc(C)cc1)C(=O)Oc1ccc2c3c(c(=O)oc2c1)CCC3	none
COc1ccc(/C=C2/SC(=S)N(c3ccc(S(=O)(=O)Nc4nccs4)cc3)C2=O)cc1	Hck Nef HTS 59.2
Cc1ccn2cc(-c3cccc(NS(C)(=O)=O)c3)nc2c1	none
OCC#CCSc1nnc(-c2ccc(Br)cc2)o1	none (no result: Biofilm kill mix)
Clc1ccc(OCCn2cnc(Cl)c2Cl)cc1	none
C=CCc1cc(C)ccc1OCC(O)CN1CCN(c2ccccc2)CC1 (stereo not drawn)	14-3-3 Bad PPI 70 (no result: Biofilm kill mix)
Nc1nc(CN2CCN(c3ccccc3F)CC2)nc(N2CCCc3ccccc32)n1	none
O=C(NCc1ccc(OC(F)(F)F)cc1)C1CC(c2ccccc2C(F)(F)F)=NO1 (stereo not drawn)	none (no result: p97 inhibitor, PERK inh)
COC(=O)Cc1c(C)c2cc(Cl)c(OC(=O)c3ccco3)cc2oc1=O	Hck Nef HTS 102 (not shown: Biofilm kill mix)
Cc1nc(C(C)(C)O)n(-c2ccccc2)n1	eIF4E 4G PPI 92.5[fluorescence artefact?] (no result: Biofilm kill mix)
CCc1nnc(NC(=O)CSc2ncnc3c2oc2ccccc23)s1	14-3-3 Bad PPI 72.8 (no result: Biofilm kill mix)
Cc1cc(C)nc(NS(=O)(=O)c2ccc(NC(=O)C3(c4ccccc4)CCCC3)cc2)n1	none
O=[N+]([O-])c1ccc(/C=N/n2cn[nH]c2=S)cc1	Hck Nef HTS 104.9
CCCOc1ccc(/C(O)=C2\C(=O)C(=O)N(CCCOC)C23C(=O)N(C)c2ccccc23)cc1 (stereo not drawn)	14-3-3 Bad PPI 70 (no result: Biofilm kill mix)
O=S(=O)(c1ccc(Oc2ccc(S(=O)(=O)N(CCO)CCO)cc2)cc1)N(CCO)CCO	none
CCN(CCO)Cc1csc2ccc(C(C)(C)C)cc12	none
Cc1nc2ccc(S(=O)(=O)Nc3ccc(-c4nc5cccnc5s4)cc3)cc2s1	Hck Nef HTS 55.6
Cc1ccc(C(=O)N2CCN(Cc3ccc4c(c3)OCO4)CC2)o1	none (no result: Biofilm kill mix)
CCC1=NN2C(=N)/C(=C\c3cccn3-c3cccc(Cl)c3)C(=O)N=C2S1	none
COCCCn1c(=N)c(C(=O)NCC2CCCO2)cc2c(=O)n3ccccc3nc21 (stereo not drawn)	Hck Nef HTS active (not shown: Biofilm kill mix)
O=C(Cn1nnc(-c2cccs2)n1)NCc1ccco1	PERK inh 2.9
COCCCN(CCC#N)C(=O)c1c(-c2c(Cl)cccc2Cl)noc1C	none
C/C=C\C(=O)Nc1cccc(C2=NOC3(C2)C[C@H](C(N)=O)N(C(=O)/C=C/CC)C3)c1 (stereo partly drawn)	none (no result: p97 inhibitor, PERK inh)
CC(=O)c1cccc(NC(=O)c2nc(-c3ccccc3)oc2C)c1	eIF4E 4G PPI 39.6
COC(=O)CCCC1=CC2=CC(=O)C(C)(OC(=O)c3cccs3)C(=O)C2=CN1Cc1ccccc1 (stereo not drawn)	none (no result: p97 inhibitor, PERK inh)
O=C(N=C1c2ccccc2CN1c1ccc(F)c(F)c1)c1cccnc1	14-3-3 Bad PPI 71
C(#CCN1CCOCC1)COC(c1ccccc1)c1ccccc1	14-3-3 Bad PPI 72
CCC(=O)c1c[nH]c(C(=O)NCc2cccnc2)c1	14-3-3 Bad PPI 80
Cc1ccc(-c2nnc(N3CCCCC3)c3ccccc23)cc1	none
O=C(Nc1cccc2cccnc12)C1CCCC1	none
COC(=O)C1=CN(C(C)C)C=C(C(=O)OC)C1c1cccc(OC)c1	Hck Nef HTS 60.6 (not shown: Biofilm kill mix)
O=C(O)c1ccn(Cn2cnc3ccccc32)n1	14-3-3 Bad PPI 75.8 (no result: Biofilm kill mix)
CCCCC1=CC2=CC(=O)C(C)(OC(=O)CC)C(=O)C2=CN1c1ccccc1 (stereo not drawn)	eIF4E 4G PPI 70.9 (no result: p97 inhibitor, PERK inh)
C#CCOCCOCCOCCNc1nc(N2CCN(C(=O)[C@H](C)n3cc(CCCN=C(N)N)nn3)CC2)nc(N2CCN(C(=O)[C@H](Cc3ccc(O)cc3)n3cc(CCO)nn3)CC2)n1	14-3-3 Bad PPI 78
CCOc1ccccc1NC(=O)CCCn1cc([N+](=O)[O-])cn1	none
Cc1ccc(S(=O)(=O)Nc2csc(C)c2C(=O)O)cc1	14-3-3 Bad PPI 72.8
NC(=O)c1c(NC(=O)CSc2nnc(-c3ccco3)n2-c2ccccc2)sc2c1CCC2	eIF4E 4G PPI 31[fluorescence artefact?] (no result: Biofilm kill mix)
Cc1ccc(NC(=O)CN2C(=O)S/C(=C/c3ccc(-c4cccc(C(=O)O)c4)o3)C2=O)cc1	14-3-3 Bad PPI 88.2, eIF4E 4G PPI 43.4
CCOC(=O)Cc1c(C)nc2c(-c3ccccc3)c(C)[nH]n2c1=O	PERK inh 3.0 (no result: Biofilm kill mix)
Cc1c(C(=O)N/N=C/C(C)C)[nH]c2c([N+](=O)[O-])cccc12	none
O=C(Nc1ccc(-n2nncc2-c2ccco2)cc1)c1cccc(F)c1	none (no result: Biofilm kill mix)
